ChEMBL document CHEMBL5678799 (Biochem J, 2009)
The source made the active and inactive calls. The rule behind the calls is not given here.

Legend:
[1] = molecular target: Casein kinase II subunit alpha (Homo sapiens) (UniProt P68400); assay: (§1) Inhibition of recombinant human N-terminal His6-tagged CK2alpha1 (2 to 391 residues) expressed in Escherichia coli assessed as remaining activity at 10 uM using RRRDDDSDDD as substrate incubated for 30 mins in presence of [gamma-33P]ATP by filter binding method relative to control
Outline: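 Radiometric panel assay run robotically at 21 °C for 30 min, linear in time and enzyme. […] Activity is expressed as percentage of the compound-omitted control, averaged from triplicates ± S.D.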

[2] = as §1, with “PKBbeta S474D mutant (120” for “CK2alpha1 (2”, “481” for “391”, “baculovirus infected Sf21 cells” for “Escherichia coli”, “crosstide peptide” for “RRRDDDSDDD”; conditions: condition cancer, 0.5 h
Outline: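 Assays ran 30 min at 21 °C, robotically and in the linear range. Remaining activity is given relative to incubations lacking compound, as the average of triplicate determinations ± S.D.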

[3] = species: Homo sapiens; assay: Inhibition of choline kinase (unknown origin) assessed as remaining activity at 10 uM using choline as substrate incubated for 30 mins in presence of ATP by Kinase Glo assay relative to control
Outline: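 Choline kinase assayed with 1 mM choline, 1 μM ATP in 25 mM glycine/NaOH pH 8.5, 67 mM KCl, 5 mM MgCl2, 1 mM DTT, 30 min at room temperature. Stopped with Kinase-Glo Plus, luminescence read after 10 min. Activity relative to control, triplicate.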

[4] = molecular target: T1, mTORC2 (Homo sapiens) (UniProt P42345+Q6R327+Q9BVC4+Q9BPZ7); conditions: HEK293, dose 30-1000 nM, time 30.0 min
[5] = molecular target: MAP kinase-activated protein kinase 5 (Homo sapiens) (UniProt Q8IW41); assay: Inhibition of recombinant human His6-tagged PRAK (1 to 471 residues) expressed in baculovirus infected Sf21 cells assessed as remaining activity at 10 uM using phosphorylase b peptide as substrate incubated for 30 mins in presence of [gamma-33P]ATP by filter binding method relative to control
Outline: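 Robotic radiometric panel assay, 30 min at room temperature (21 °C), with 10 mM magnesium acetate. […] Compound at 1 or 10 µM. Residual activity expressed relative to compound-free control; triplicate average ± S.D.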

[6] = molecular target: T1, mTORC2 (Homo sapiens); conditions: HEK293, dose 30-1000 nM, time 30.0 min; remark: listed apart in the source

Casein kinase II subunit alpha (Homo sapiens), sequence (P68400 whole entry, looked up, the tested form may be a part): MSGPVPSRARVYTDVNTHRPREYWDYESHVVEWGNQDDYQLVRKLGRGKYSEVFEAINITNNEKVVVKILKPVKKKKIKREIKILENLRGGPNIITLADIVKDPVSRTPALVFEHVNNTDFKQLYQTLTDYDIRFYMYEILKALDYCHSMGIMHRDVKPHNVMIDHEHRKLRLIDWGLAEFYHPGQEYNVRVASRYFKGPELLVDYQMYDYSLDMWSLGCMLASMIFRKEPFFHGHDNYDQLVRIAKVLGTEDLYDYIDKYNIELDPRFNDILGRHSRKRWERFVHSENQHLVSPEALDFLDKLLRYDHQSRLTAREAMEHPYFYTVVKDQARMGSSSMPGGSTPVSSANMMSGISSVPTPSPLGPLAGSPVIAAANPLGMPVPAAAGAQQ
MAP kinase-activated protein kinase 5 (Homo sapiens), sequence (Q8IW41 whole entry, the tested form may be a part): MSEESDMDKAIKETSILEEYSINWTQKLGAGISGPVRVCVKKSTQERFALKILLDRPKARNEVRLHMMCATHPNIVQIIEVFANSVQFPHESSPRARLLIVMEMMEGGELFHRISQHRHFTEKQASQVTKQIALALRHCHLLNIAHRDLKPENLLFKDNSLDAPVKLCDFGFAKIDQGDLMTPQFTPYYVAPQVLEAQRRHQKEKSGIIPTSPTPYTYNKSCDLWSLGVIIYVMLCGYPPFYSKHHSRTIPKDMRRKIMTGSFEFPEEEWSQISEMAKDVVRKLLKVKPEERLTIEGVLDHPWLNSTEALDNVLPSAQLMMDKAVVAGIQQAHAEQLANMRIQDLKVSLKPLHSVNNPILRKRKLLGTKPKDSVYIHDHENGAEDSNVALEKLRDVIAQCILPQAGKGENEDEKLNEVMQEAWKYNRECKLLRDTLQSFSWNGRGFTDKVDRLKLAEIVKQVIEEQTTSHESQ

Compound `COc1ccc(-c2ccc3c(N4CCOCC4)nc(N4C[C@@H](C)O[C@@H](C)C4)nc3n2)cc1CO` [Ku-0063794] has an Activity [1] of 85%, an Activity [2] of 107% and an Activity [3] of 102%. For the same compound, the inhibition [4] was “Active”, the Activity [5] was 87% and the inhibition [6] was “Dose-Dependent Effect”.
